In PMC9514665 (Neuropharmacology, 2021):
Where “and” joins values, the source holds several entries; their conditions need not be identical. Equal entries are not always repeated. Where two headings read alike, the source gives them in different places. Marks after values point to notes of the source that are not given here.

Experiments:
[1] = tested on: F1.Scn1a^+/− mice; conditions: 2017, cited from earlier work
[2] = tested on: CB1 receptor; conditions: repeated exposure to low doses, ref Ghosh et al., 2013, Kinsey et al.; cited from earlier work
[3] = Pharmacokinetic analysis in mouse plasma and brain after i.p. injection; assay type: in vivo
[4] = tested on: F1.Scn1a^+/− mice; assay: Hyperthermia-induced seizures; assay type: in vivo, mouse
Summary of the method: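 Male and female F1.Scn1a+/− mice at P14–16 received i.p. dosing (10 mL/kg; vehicle ethanol:Tween 80:saline 1:1:18). A rectal probe was inserted 15 min before the post-dose time point (30 or 60 min, set by PK), followed by 5-min acclimation. Core temperature was raised 0.5°C every 2 min until first clonic convulsion with loss of posture, or to 42.5°C with a 3-min hold. n = 17–22 per group; logrank Mantel-Cox.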

[5] = assay type: in vivo, mouse; conditions: for Plasma Concentration: 30 min; for Plasma Concentration / concentration at 60 min: F1.Scn1a^+/− mice; for concentration at 60 min: both, F1.Scn1a+/−, mouse, in vivo, Plasma Concentration
[6] = Aqueous solubility; assay type: physicochemical
[7] = Oral bioavailability after subchronic oral administration; assay type: in vivo, mouse; conditions: sufficient plasma concentrations not achieved
[8] = biological target: CB1 receptor; conditions: ref Laprairie et al., 2017; cited from earlier work
[9] = tested on: Genetic Absence Epilepsy Rats from Strasbourg (GAERS); conditions: ref Roebuck et al., 2021, cited from earlier work
[10] = tested on: wildtype mice; conditions: 10 mg/kg; ref Laprairie et al., 2019; cited from earlier work
[11] = tested on: neuropathic pain model; conditions: combined with the MAGL inhibitor JZL184; ref Slivicki et al., 2018; cited from earlier work
[12] = assay type: in vivo, mouse; conditions: 350 mg/kg chow, subchronic oral
[13] = tested on: F1.Scn1a^+/− mice; assay: Spontaneous seizures and survival; assay type: in vivo, mouse; conditions: 350 mg ABX-1431/kg chow
Summary of the method: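 Male and female F1.Scn1a+/− mice had one hyperthermia-induced seizure at P18, then were randomised to untreated or 350 mg/kg medicated chow made from irradiated powdered diet. Continuous 60-h video recording was used to count and score spontaneous GTCS. Treatment continued to P30 for survival. Fisher's exact test covered seizure-free and hindlimb-extension proportions, Mann-Whitney covered frequency, and logrank covered survival.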

[14] = tested on: 2-arachidonoylglycerol (2-AG); assay: Hippocampal 2-AG concentrations after ABX-1431 treatment; assay type: in vivo, mouse; conditions: F1.Scn1a^+/− mice
[15] = tested on: anandamide (AEA); assay: Hippocampal anandamide concentrations after ABX-1431 treatment; assay type: in vivo, mouse; conditions: acute i.p. treatment; F1.Scn1a^+/− mice
Summary of the method: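 Acute i.p. dosing of F1.Scn1a+/− mice in ethanol:Tween 80:saline (1:1:18), 10 mL/kg. Whole brains were taken 60 min post-dose after hyperthermia testing, by cervical dislocation without anaesthesia, and snap frozen. Hippocampi were Dounce-homogenised and spun at 20,000g for 30 min at 4°C. Supernatant underwent dichloromethane:methanol (2:1)/0.88% KCl liquid-liquid extraction on ice, avoiding plastics. Analysis was by UHPLC-triple quadrupole LC-MS/MS against external calibration curves. 2-AG: Brown-Forsythe ANOVA, Dunnett's T3. Anandamide: Kruskal-Wallis.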

[16] = tested on: CB1 receptor; assay: Hippocampal CB1 receptor expression by immunoblotting after subchronic treatment; assay type: in vivo, mouse; conditions: subchronic 350 mg ABX-1431/kg chow; F1.Scn1a^+/− mice; p = 0.0077
Summary of the method: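 Hippocampi from F1.Scn1a+/− mice, untreated or fed 350 mg/kg chow, were Dounce-homogenised in buffered 0.32 M sucrose. Membranes were isolated by sequential 2,000g and 20,000g spins at 4°C and protein quantified by Bradford. Membrane protein (20 μg) was run on 10% SDS-PAGE and transferred to PVDF. Rabbit anti-CB1 was detected with fluorescent secondaries (1:20,000). Densitometry was normalised to β-tubulin; Student's t-test.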

[17] = brain, wildtype mice, 5 mg/kg i.p.
[18] = brain, wildtype mice, 5 mg/kg i.p., converted from ng/mg brain assuming density of 1 g/mL
[19] = plasma, wildtype mice, 5 mg/kg i.p.

## C=C(C)[C@@H]1CCC(C)=C[C@H]1c1c(O)cc(CCCCC)cc1O [CBD, cannabidiol]
[1]; ref Anderson et al., 2020, 2019a, Kaplan et al.
  effective dose in this model: 100 mg/kg

## O=C(Oc1ccc([N+](=O)[O-])cc1)N1CCC(C(O)(c2ccc3c(c2)OCO3)c2ccc3c(c2)OCO3)CC1 [JZL184]
[2]
  CB1 receptor downregulation and desensitization: does not occur

## CN1C(=O)CC(=O)N(c2ccccc2)c2cc(Cl)ccc21 [clobazam]
[1]; ref Anderson et al., 2019a, Hawkins et al.
  effective dose in this model: 1 mg/kg

## O=[N+]([O-])C[C@@H](c1ccccc1)c1c(-c2ccccc2)[nH]c2ccccc12 [GAT229]
[3]; [17]
  t1/2: 53 min
  tmax: 30 ng/mL
[3]; [18]
  AUC: 85 ^* μg min/mL
  Cmax: 888 ± 90 ng/mL
[3]; [19]
  AUC: 74 µg·min/mL
  Cmax: 858 ± 167 ng/mL
  t1/2: 45 min
  tmax: 30 ng/mL
[3]; wildtype mice, 5 mg/kg i.p.
  brain-plasma: 110%
  brain-plasma ratio: 1.1
[4]; 30 mg/kg i.p., vehicle 41.1 ± 0.1°C, p = 0.0152
  temperature threshold for thermally-induced seizures (GTCS): 41.7 ± 0.2 °C
[4]; 100 mg/kg i.p., vehicle 41.1 ± 0.1°C, p = 0.0059
  temperature threshold for thermally-induced seizures (GTCS): 41.8 ± 0.1 °C
[5]; 10 mg/kg i.p.
  Plasma Concentration: 900 ± 100 ng/mL
[5]; 30 mg/kg i.p. (suspension)
  Plasma Concentration: 2600 ± 500 ng/mL
[5]; 100 mg/kg i.p. (suspension)
  Plasma Concentration: 3200 ± 200 ng/mL
[5]; 30 and 100 mg/kg doses
  Plasma concentrations in experimental animals: 7.6–9.3 μM and 2.6–3.2 μg/mL
[5]; co-treatment GAT229 + ABX-1431 (30 mg/kg + 10 mg/kg)
  Plasma Concentration of GAT229: 2300 ± 300 ng/mL
[6]
  aqueous solubility: poor
[7]
  oral bioavailability: poor
[8]
  EC50: ~295 nM
[9]; GAERs model
  association with sedation or catalepsy: not associated
[9]
  effect against absence seizures: anticonvulsant effects
[10]
  effect on locomotor activity: reduced

## O=[N+]([O-])CC(c1ccccc1)c1c(-c2ccccc2)[nH]c2ccccc12 (stereo not shown) [GAT211]
[11]
  antinociceptive effect: synergistic

## O=C(OC(C(F)(F)F)C(F)(F)F)N1CCN(Cc2ccc(C(F)(F)F)cc2N2CCCC2)CC1 [ABX-1431]
[3]; mouse, in vivo, ip, 5 mg/kg
  AUC: 29 µg·min/mL
  Cmax: 317 ± 40 ng/mL
  brain half-life (in words): prolonged
  half-life: 47 min
[3]; mouse, in vivo, ip, 5 mg/kg, Cmax
  Cmax: 468 ± 40 ng/mL
[4]; 10 mg/kg i.p., vehicle 40.6 ± 0.1°C, p = 0.0008
  temperature threshold for thermally-induced seizures (GTCS): 41.3 ± 0.2 °C
[5]; 3 mg/kg i.p.
  concentration at 60 min: 198 ± 31 ng/mL
[5]; 10 mg/kg i.p.
  concentration at 60 min: 373 ± 53 ng/mL
[5]; 30 mg/kg i.p.
  concentration at 60 min: 883 ± 114 ng/mL
[12]
  Plasma Concentration: 170 to 394 ng/mL
[13]; P18 to P30, p = 0.6803
  survival compared with untreated controls: not different
[13]; 60-h recording, vs untreated, p = 0.0064
  effect on spontaneous seizure (GTCS) frequency: significantly increase
[13]; 93/272 seizures, untreated 45/83 (54%), p = 0.0011
  proportion of seizures that progressed to full hindlimb extension: 34%
[13]; vs untreated, p = 0.6562
  effect on proportion of mice that exhibited seizures: did not affect
[14]; acute 10 mg/kg i.p.
  hippocampal 2-AG concentrations relative to vehicle-treated mice: 8 fold
[14]; acute 30 mg/kg i.p.
  hippocampal 2-AG concentrations increase: 13 fold
[14]; subchronic oral (350 mg/kg chow)
  hippocampal 2-AG concentrations increase: 15 fold
[15]
  effect on hippocampal anandamide concentrations: not affected
[16]
  effect on hippocampal CB1 receptor expression: significantly lowered
